Measurements taken from ChEMBL document CHEMBL5712886, “Discovery and Characterization of GSK2801, a Selective Chemical Probe for the Bromodomains BAZ2A and BAZ2B” (J Med Chem, 2016).
Activity calls are given as the source filed them. The rule behind the calls is not given here.

Key:
[1] = biological target: Bromodomain-containing protein 2 (Homo sapiens) (UniProt P25440); assay: Binding affinity to biotinylated BRD2 bromodomain-1 (unknown origin) expressed in Escherichia coli at 0.2 to 1 uM by Biolayer Interferometric analysis; settings: dose 0.2-1 µM
Procedure, shortened: (§1)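 Bromodomains carrying a BirA biotin ligase targeting sequence, coexpressed with BirA in bacteria to give homogeneous in vivo biotin labelling, checked by mass spectrometry. Biotinylated proteins probed by biolayer interferometry with compound at two concentrations, 0.2 and 1.0 μM.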

[2] = biological target: Bromodomain-containing protein 4 (Homo sapiens) (UniProt O60885); assay: Binding affinity to biotinylated BRD4 bromodomain-1 (unknown origin) expressed in Escherichia coli at 0.2 to 1 uM by Biolayer Interferometric analysis; settings: dose 0.2-1 µM; procedure, shortened: as §1
[3] = biological target: Nucleosome-remodeling factor subunit BPTF (Homo sapiens) (UniProt Q12830); assay: Binding affinity to biotinylated FALZ (unknown origin) expressed in Escherichia coli at 0.2 to 1 uM by Biolayer Interferometric analysis; settings: dose 0.2-1 µM; procedure, shortened: as §1
[4] = biological target: T1, SWI/SNF-related matrix-associated actin-dependent regulator of chromatin subfamily A member 4 (Homo sapiens, UniProt P51532); assay: Binding affinity to SMARCA4 in human HUT78 cell extract using GSK2801 affinity matrix by chemoproteomic competition binding assay; type: cell-free
Peregrin (Homo sapiens) = Peregrin (Homo sapiens) (UniProt P55201); assay: Binding affinity to biotinylated BRPF1 bromodomain-1 (unknown origin) expressed in Escherichia coli at 0.2 to 1 uM by Biolayer Interferometric analysis; settings: dose 0.2-1 µM; procedure, shortened: as §1
[5] = biological target: Histone acetyltransferase KAT2B (Homo sapiens) (UniProt Q92831); assay: Binding affinity to biotinylated PCAF (unknown origin) expressed in Escherichia coli at 0.2 to 1 uM by Biolayer Interferometric analysis; settings: dose 0.2-1 µM; procedure, shortened: as §1
[6] = biological target: Transcription intermediary factor 1-alpha (Homo sapiens) (UniProt O15164); assay: Binding affinity to biotinylated TIF1 bromodomain-1 (unknown origin) expressed in Escherichia coli at 0.2 to 1 uM by Biolayer Interferometric analysis; settings: dose 0.2-1 µM; procedure, shortened: as §1
[7] = biological target: Bromodomain-containing protein 3 (Homo sapiens) (UniProt Q15059); assay: Binding affinity to biotinylated BRD3 bromodomain-1 (unknown origin) expressed in Escherichia coli at 0.2 to 1 uM by Biolayer Interferometric analysis; settings: dose 0.2-1 µM; procedure, shortened: as §1
[8] = biological target: ATPase family AAA domain-containing protein 2 (Homo sapiens) (UniProt Q6PL18); assay: Binding affinity to biotinylated ATAD2 (unknown origin) expressed in Escherichia coli at 0.2 to 1 uM by Biolayer Interferometric analysis; settings: dose 0.2-1 µM; procedure, shortened: as §1
[9] = biological target: Protein polybromo-1 (Homo sapiens) (UniProt Q86U86); assay: Binding affinity to biotinylated PB1 bromodomain-1 (unknown origin) expressed in Escherichia coli at 0.2 to 1 uM by Biolayer Interferometric analysis; settings: dose 0.2-1 µM; procedure, shortened: as §1
[10] = biological target: Transcription initiation factor TFIID subunit 1 (Homo sapiens) (UniProt P21675); assay: Binding affinity to biotinylated TAF1 bromodomain-1 (unknown origin) expressed in Escherichia coli at 0.2 to 1 uM by Biolayer Interferometric analysis; settings: dose 0.2-1 µM; procedure, shortened: as §1
[11] = biological target: Bromodomain-containing protein 1 (Homo sapiens) (UniProt O95696); assay: Binding affinity to biotinylated BRD1 (unknown origin) expressed in Escherichia coli at 0.2 to 1 uM by Biolayer Interferometric analysis; settings: dose 0.2-1 µM; procedure, shortened: as §1
[12] = biological target: CREB-binding protein (Homo sapiens) (UniProt Q92793); assay: Binding affinity to biotinylated CREBBP (unknown origin) expressed in Escherichia coli at 0.2 to 1 uM by Biolayer Interferometric analysis; settings: dose 0.2-1 µM; procedure, shortened: as §1
[13] = biological target: Bromodomain testis-specific protein (Homo sapiens) (UniProt Q58F21); assay: Binding affinity to biotinylated BRDT bromodomain-2 (unknown origin) expressed in Escherichia coli at 0.2 to 1 uM by Biolayer Interferometric analysis; settings: dose 0.2-1 µM; procedure, shortened: as §1
[14] = biological target: Protein polybromo-1 (Homo sapiens) (UniProt Q86U86); assay: Binding affinity to biotinylated PB1 bromodomain-2 (unknown origin) expressed in Escherichia coli at 0.2 to 1 uM by Biolayer Interferometric analysis; settings: dose 0.2-1 µM; procedure, shortened: as §1
[15] = biological target: Bromodomain and WD repeat-containing protein 3 (Homo sapiens) (UniProt Q6RI45); assay: Binding affinity to biotinylated BRWD3 bromodomain-2 (unknown origin) expressed in Escherichia coli at 0.2 to 1 uM by Biolayer Interferometric analysis; settings: dose 0.2-1 µM; procedure, shortened: as §1
[16] = biological target: Tyrosine-protein kinase BAZ1B (Homo sapiens) (UniProt Q9UIG0); assay: Binding affinity to biotinylated BAZ1B (unknown origin) expressed in Escherichia coli at 0.2 to 1 uM by Biolayer Interferometric analysis; settings: dose 0.2-1 µM; procedure, shortened: as §1
[17] = biological target: ATPase family AAA domain-containing protein 2B (Homo sapiens) (UniProt Q9ULI0); assay: Binding affinity to biotinylated KIAA1240 (unknown origin) expressed in Escherichia coli at 0.2 to 1 uM by Biolayer Interferometric analysis; settings: dose 0.2-1 µM; procedure, shortened: as §1
[18] = biological target: T1, SWI/SNF-related matrix-associated actin-dependent regulator of chromatin subfamily A member 4; assay: Binding affinity to biotinylated SMARCA4 (unknown origin) expressed in Escherichia coli at 0.2 to 1 uM by Biolayer Interferometric analysis; settings: dose 0.2-1 µM; procedure, shortened: as §1
[19] = biological target: Bromodomain-containing protein 4 (Homo sapiens) (UniProt O60885); assay: Binding affinity to biotinylated BRD4 bromodomain-2 (unknown origin) expressed in Escherichia coli at 0.2 to 1 uM by Biolayer Interferometric analysis; settings: dose 0.2-1 µM; procedure, shortened: as §1
[20] = biological target: Bromodomain-containing protein 3 (Homo sapiens) (UniProt Q15059); assay: Binding affinity to biotinylated BRD3 bromodomain-2 (unknown origin) expressed in Escherichia coli at 0.2 to 1 uM by Biolayer Interferometric analysis; settings: dose 0.2-1 µM; procedure, shortened: as §1
[21] = biological target: Protein polybromo-1 (Homo sapiens) (UniProt Q86U86); assay: Binding affinity to biotinylated PB1 bromodomain-4 (unknown origin) expressed in Escherichia coli at 0.2 to 1 uM by Biolayer Interferometric analysis; settings: dose 0.2-1 µM; procedure, shortened: as §1

Protein polybromo-1 (Homo sapiens), sequence (Q86U86 whole entry): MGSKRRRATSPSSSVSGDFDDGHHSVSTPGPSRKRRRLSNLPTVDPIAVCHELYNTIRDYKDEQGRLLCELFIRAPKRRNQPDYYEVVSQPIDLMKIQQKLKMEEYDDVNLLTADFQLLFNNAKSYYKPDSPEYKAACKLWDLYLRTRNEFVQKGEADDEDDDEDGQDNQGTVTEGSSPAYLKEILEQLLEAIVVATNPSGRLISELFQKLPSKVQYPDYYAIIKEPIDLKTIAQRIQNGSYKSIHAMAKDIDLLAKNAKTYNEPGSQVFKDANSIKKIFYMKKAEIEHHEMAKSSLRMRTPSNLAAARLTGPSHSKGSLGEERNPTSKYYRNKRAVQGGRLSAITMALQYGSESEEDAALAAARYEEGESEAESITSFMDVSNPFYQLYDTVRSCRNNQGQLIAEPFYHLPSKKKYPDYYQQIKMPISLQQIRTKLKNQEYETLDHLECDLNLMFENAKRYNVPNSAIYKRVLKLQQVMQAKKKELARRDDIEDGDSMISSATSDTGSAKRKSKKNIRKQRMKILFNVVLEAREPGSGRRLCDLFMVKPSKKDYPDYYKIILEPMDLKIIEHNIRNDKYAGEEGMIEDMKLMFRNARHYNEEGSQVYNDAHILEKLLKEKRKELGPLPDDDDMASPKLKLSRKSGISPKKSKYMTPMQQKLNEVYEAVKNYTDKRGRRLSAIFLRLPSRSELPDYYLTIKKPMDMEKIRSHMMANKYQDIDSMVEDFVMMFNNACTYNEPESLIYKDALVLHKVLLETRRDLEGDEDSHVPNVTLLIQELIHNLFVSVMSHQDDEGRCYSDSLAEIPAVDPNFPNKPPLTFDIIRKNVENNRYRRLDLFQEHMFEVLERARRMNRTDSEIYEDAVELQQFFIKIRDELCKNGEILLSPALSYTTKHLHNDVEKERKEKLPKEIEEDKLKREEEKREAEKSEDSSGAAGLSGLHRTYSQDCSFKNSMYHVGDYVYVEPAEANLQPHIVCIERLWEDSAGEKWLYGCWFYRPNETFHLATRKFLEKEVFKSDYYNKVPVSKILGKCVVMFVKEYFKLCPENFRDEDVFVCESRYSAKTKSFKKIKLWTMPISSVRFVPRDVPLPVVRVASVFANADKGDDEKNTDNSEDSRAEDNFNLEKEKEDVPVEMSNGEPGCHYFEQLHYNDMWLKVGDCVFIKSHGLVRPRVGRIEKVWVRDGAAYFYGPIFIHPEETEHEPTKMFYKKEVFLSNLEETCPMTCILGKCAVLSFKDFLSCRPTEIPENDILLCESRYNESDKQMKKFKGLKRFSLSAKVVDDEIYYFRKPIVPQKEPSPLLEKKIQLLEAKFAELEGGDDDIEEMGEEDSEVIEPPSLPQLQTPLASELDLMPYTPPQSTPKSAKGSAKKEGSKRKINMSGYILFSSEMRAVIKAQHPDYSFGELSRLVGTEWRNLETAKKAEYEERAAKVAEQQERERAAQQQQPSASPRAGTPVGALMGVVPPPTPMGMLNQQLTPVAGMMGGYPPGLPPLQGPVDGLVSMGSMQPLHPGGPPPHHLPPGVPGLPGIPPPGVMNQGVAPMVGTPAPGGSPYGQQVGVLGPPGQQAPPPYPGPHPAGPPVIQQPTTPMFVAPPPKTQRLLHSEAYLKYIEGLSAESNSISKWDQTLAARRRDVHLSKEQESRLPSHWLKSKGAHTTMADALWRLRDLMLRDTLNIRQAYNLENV
Bromodomain-containing protein 3 (Homo sapiens), sequence (Q15059 2-726 limits assumed): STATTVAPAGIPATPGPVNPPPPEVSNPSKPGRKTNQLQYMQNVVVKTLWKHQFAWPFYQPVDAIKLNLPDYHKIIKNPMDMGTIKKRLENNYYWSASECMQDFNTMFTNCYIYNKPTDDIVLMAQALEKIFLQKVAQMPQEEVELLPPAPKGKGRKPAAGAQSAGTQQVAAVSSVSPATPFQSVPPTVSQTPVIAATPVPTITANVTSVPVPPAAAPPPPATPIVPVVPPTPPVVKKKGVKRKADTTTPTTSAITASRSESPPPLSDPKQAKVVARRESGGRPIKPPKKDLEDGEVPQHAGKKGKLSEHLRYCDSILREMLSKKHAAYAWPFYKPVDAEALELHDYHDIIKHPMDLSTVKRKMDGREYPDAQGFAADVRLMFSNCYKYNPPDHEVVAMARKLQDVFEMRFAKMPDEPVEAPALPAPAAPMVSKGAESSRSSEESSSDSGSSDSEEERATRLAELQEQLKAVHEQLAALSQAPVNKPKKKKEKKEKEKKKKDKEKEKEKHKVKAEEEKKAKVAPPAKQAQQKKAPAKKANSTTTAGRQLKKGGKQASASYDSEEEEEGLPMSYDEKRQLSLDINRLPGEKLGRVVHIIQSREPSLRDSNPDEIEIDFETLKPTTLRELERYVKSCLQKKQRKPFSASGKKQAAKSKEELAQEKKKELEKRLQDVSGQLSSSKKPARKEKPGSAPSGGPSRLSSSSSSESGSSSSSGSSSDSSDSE
T1 sequence (P51532 whole entry): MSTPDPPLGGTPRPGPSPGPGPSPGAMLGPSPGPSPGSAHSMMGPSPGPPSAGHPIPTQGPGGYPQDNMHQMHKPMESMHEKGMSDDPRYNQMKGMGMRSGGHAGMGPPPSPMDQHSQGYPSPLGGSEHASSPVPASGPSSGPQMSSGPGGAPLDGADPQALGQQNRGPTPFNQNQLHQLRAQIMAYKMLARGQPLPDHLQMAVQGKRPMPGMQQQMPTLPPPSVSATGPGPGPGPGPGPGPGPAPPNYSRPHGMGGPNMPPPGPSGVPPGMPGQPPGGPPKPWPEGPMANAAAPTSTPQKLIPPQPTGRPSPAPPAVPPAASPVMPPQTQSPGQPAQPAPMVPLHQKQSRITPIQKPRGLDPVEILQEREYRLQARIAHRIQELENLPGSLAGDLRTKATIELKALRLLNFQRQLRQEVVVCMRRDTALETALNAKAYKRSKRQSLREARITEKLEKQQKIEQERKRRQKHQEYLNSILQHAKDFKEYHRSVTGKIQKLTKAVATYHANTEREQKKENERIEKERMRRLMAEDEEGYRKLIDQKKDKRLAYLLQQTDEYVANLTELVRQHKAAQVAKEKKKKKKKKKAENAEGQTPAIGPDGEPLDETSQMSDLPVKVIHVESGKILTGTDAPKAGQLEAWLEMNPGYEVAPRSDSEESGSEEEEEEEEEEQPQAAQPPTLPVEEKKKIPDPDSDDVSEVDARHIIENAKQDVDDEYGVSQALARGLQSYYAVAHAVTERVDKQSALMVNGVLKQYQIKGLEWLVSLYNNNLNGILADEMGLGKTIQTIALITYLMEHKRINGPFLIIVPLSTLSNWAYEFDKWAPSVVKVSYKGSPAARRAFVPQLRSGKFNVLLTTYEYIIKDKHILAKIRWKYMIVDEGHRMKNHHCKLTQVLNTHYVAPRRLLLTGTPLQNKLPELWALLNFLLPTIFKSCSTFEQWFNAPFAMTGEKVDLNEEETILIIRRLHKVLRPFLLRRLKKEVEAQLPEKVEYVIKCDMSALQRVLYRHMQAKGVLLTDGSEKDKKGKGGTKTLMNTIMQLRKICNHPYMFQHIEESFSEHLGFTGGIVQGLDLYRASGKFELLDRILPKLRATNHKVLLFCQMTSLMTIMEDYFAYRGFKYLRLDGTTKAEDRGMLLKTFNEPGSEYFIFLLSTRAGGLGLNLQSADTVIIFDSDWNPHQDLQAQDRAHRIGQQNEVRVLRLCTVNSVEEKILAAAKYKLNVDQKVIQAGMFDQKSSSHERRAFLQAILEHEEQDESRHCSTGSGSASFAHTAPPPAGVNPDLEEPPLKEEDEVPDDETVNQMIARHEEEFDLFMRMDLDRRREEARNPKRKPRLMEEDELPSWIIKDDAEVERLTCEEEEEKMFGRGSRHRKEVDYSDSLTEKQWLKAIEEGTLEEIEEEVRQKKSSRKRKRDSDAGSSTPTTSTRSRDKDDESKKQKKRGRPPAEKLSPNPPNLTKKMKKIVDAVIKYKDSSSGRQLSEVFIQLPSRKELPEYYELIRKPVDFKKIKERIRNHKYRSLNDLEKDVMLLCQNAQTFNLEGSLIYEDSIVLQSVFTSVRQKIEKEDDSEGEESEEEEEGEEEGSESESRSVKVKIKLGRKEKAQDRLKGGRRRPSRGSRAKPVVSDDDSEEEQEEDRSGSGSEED
Bromodomain-containing protein 2 (Homo sapiens), sequence (P25440 whole entry, looked up): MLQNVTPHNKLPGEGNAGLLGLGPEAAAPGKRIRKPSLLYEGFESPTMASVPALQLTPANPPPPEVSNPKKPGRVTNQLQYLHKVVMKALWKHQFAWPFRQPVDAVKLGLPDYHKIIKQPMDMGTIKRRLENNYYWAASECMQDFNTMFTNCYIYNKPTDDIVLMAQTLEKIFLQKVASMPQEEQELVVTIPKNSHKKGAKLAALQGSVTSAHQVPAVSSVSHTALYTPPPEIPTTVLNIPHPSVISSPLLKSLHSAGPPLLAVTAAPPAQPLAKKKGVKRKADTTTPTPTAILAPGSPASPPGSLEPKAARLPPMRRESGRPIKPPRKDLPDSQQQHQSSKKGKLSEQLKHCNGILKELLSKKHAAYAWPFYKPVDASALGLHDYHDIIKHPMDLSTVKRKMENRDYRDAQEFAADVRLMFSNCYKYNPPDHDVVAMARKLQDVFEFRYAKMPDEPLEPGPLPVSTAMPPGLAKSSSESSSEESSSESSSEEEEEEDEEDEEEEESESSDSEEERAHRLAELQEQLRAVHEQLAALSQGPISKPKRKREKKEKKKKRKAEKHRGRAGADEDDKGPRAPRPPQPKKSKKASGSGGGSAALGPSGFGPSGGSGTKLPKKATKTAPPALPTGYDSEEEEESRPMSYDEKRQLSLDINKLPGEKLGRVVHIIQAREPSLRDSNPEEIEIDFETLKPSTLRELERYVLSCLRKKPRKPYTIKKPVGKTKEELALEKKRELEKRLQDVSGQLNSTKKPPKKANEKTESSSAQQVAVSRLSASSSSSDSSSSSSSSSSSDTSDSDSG

Compound: CCCOc1ccn2c(C(C)=O)cc(-c3cccc(OC)c3)c2c1
- Activity [1]: inactive
- Activity [2]: inactive
- Activity [3]: inactive
- Kd [4]: 15.8 µM
- Activity (Peregrin (Homo sapiens)): inactive
- Activity [5]: inactive
- Activity [6]: inactive
- Activity [7]: inactive
- Activity [8]: inactive
- Activity [9]: inactive
- Activity [10]: inactive
- Activity [11]: inactive
- Activity [12]: inactive
- Activity [13]: inactive
- Activity [14]: inactive
- Activity [15]: inactive
- Activity [16]: inactive
- Activity [17]: inactive
- Activity [18]: inactive
- Activity [19]: inactive
- Activity [20]: inactive
- Activity [21]: inactive
